One block for each compound: values may come before it.
What was measured:
[1] = The compound was evaluated for the apparent Vmax through Lineweaver-Burke Plot of MTX turnover by CPG2 at a concentration of 0.5 (uM).; type: ADME
Procedure, shortened: (§1)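 CPG2 (10 μL of 28.66 μg/mL stock) in a 1-mL cuvette; reaction started with 990 μL methotrexate (3.077–70 μM) alone or with inhibitor at fixed 0.5 or 1.0 μM (final). Buffer was 0.1 M Tris-HCl pH 7.3, 0.1 mM ZnCl2, 37 °C. A320 decrease over 0–60 s gave initial velocities; apparent Vmax came from Lineweaver–Burk plots.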

[2] = The compound was evaluated for the apparent Vmax through Lineweaver-Burke Plots of MTX turnover by CPG2 at a concentration of 0 (uM).; type: ADME; procedure, shortened: as §1
[3] = The compound was evaluated for the apparent Vmax through Lineweaver-Burke Plots of MTX turnover by CPG2 at a concentration of 1 (uM).; type: ADME; procedure, shortened: as §1
LS174T [4] = experiment: The compound was evaluated for the cytotoxicity towards LS174T cells.; type: functional, cell-based; conditions: Homo sapiens
Procedure, shortened: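 LS174T human colon adenocarcinoma cells (CEA-expressing) exposed to graded inhibitor, 0.01–500 μM in medium, for 1 h at 37 °C. Cells were washed once, grown a further 6 days, and survival was read by SRB assay to give IC50.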

LS174T [5] = experiment: Cytotoxicity in conjugate with 2-(4-Methoxy-phenylsulphanylcarbonylamino)-pentanedioic acid at a concentration of 50 micuM against LS174T cells.; type: functional, cell-based; conditions: Homo sapiens
LS174T [6] = experiment: Cytotoxicity in conjugate with F(ab')2-A5B7-CPG2 and 2-(4-Methoxy-phenylsulphanylcarbonylamino)-pentanedioic acid at a concentration of 25 uM against LS174T cells.; type: functional, cell-based; conditions: Homo sapiens
Procedure, shortened: (§2)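 LS174T human colon adenocarcinoma cells (CEA-expressing) were exposed to F(ab')2-A5B7-CPG2 conjugate (3.32 μg/mL, 0.505 U/mL) for 1 h at 37 °C and washed twice to remove unbound conjugate. They were then exposed for 1 h at 37 °C to graded prodrug plus the stated fixed CPG2 inhibitor level (25 or 50 μM). After a wash, cells grew 6 days; survival was measured by SRB assay.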

LS174T [7] = experiment: Cytotoxicity in conjugate with F(ab')2-A5B7-CPG2 and 2-(4-Methoxy-phenylsulphanylcarbonylamino)-pentanedioic acid at a concentration of 50 uM against LS174T cells.; type: functional, cell-based; conditions: Homo sapiens; procedure, shortened: as §2
LS174T [8] = experiment: The compound was evaluated for the cytotoxicity in conjugate with F(ab')2-A5B7-CPG2 against LS174T cells.; type: functional, cell-based; conditions: Homo sapiens
Procedure, shortened: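 They then received graded prodrug (0.01–500 μM in medium) for 1 h at 37 °C to generate the phenol mustard in situ. After a wash and a further 6 days, survival was measured by SRB assay.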

LS174T [9] = experiment: The compound was evaluated for the cytotoxicity with the compound alone against LS174T cells.; type: functional, cell-based; conditions: Homo sapiens
Procedure, shortened: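 LS174T cells were exposed to graded compound alone (0.01–500 μM in medium) for 1 h at 37 °C, with no conjugate. Cells were washed once with medium and cultured a further 6 days. Survival was measured by sulforhodamine B (SRB) assay.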

Vmax [1]: 47.7 µM/min
Vmax [2]: 80 µM/min
Vmax [3]: 42.3 µM/min
SMILES: COc1ccc(SC(=O)N[C@H](CCC(=O)O)C(=O)O)cc1
IC50 (LS174T [4]): > 500 µM

SMILES: Cc1cccc(SC(=O)NC(CCC(=O)O)C(=O)O)c1 (stereo not given)
IC50 (LS174T [4]): > 500 µM

SMILES: COc1cccc(SC(=O)NC(CCC(=O)O)C(=O)O)c1 (stereo not given)
IC50 (LS174T [4]): > 500 µM

SMILES: Nc1cccc(SC(=O)NC(CCC(=O)O)C(=O)O)c1 (stereo not given)
IC50 (LS174T [4]): > 500 µM

SMILES: COc1ccc(SC(=O)N[C@@H](CCC(=O)O)C(=O)O)cc1
IC50 (LS174T [4]): > 500 µM

SMILES: O=C(O)CCC(NC(=O)Oc1ccc(N(CCCl)CCCl)cc1)C(=O)O (stereo not given)
IC50 (LS174T [5]): 24 µM
IC50 (LS174T [6]): 3.3 µM
IC50 (LS174T [7]): 16.2 µM
IC50 (LS174T [8]): 0.8 µM
IC50 (LS174T [9]): 23.2 µM

SMILES: Nc1ccc(SC(=O)NC(CCC(=O)O)C(=O)O)cc1 (stereo not given)
IC50 (LS174T [4]): 416 µM

SMILES: Cc1ccc(SC(=O)NC(CCC(=O)O)C(=O)O)cc1 (stereo not given)
IC50 (LS174T [4]): > 500 µM
